Source: PubChem BioAssay (several laboratories)
Granule exo inh – blocks lytic granule exocytosis | 360,000 compounds, 0.66% hits | AID 651702 | inhibition, % at 10 µM | TALL-104 LAMP-1 surface exposure, flow cytometry; cells stimulated with thapsigargin and PMA;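 active means inhibition above about 55%, limit read from the data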
NTR1 agonist – activates human neurotensin receptor 1. AID 493036. P30989. NTR1-U2OS beta-arrestin-GFP spot imaging, agonist mode. activation, % at 20 µM. 330,000 compounds, 0.17% hits;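 active means activation at or above 40% of the spot to cytoplasm intensity ratio, with at least 20 cells analyzed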;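 further: 0% = DMSO without peptide and 100% = 100 nM NTR1 peptide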
MC4R antag cAMP – human MC4R antagonism in cAMP assay | P32245 | MC4R-expressing cells, MTII-stimulated cAMP, LANCE TR-FRET | inhibition, % at 6.5 µM | 360,000 compounds, 0.48% hits | AID 540295;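 active means inhibition above its plate's cutoff, the mean of tested wells on that plate plus 3 SD, cut at about 29% in these data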;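 further: 0% = Melanotan II alone and 100% = Melanotan II plus saturating MCL0020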
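Assay system: human MC4R-expressing U2OS cells; reagent: Melanotan II stimulation of cells; dosing: 6.5 µM single dose; timing: compound 30 min, challenge 1 h, detection 1 h; signal: TR-FRET cAMP assay; replicates: one well per compound, no replicates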
A1 inh – inhibitors of the anti-apoptotic protein A1, read as caspase activation | MEF A1-2A-BIM cells, Caspase-Glo 3/7 luminescence, 3 h; percent of clofoctol response, vehicle zero | caspase activation, % (test concentration not listed) | 330,000 compounds, 0.066% hits | AID 2462;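 active means over half of replicate activation scores above 10%, or exactly half above 10 with the replicate mean above 10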
MC4R barr agon – human MC4R agonism via beta-arrestin; 360,000 compounds, 0.98% hits; activation, % at 8.9 µM; U2OS MC4R beta-arrestin complementation, luminescence; percent of melanotan II response, DMSO zero;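 active means activation above a per-plate cutoff, the mean activation of sample wells on that plate plus 3 SD, cut at about 8% in these data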
sPLA2-III inh – Blocks human group III sPLA2 activity; inhibition, % at 12.2 µM; QFRET BODIPY PC-A2 liposome hydrolysis, fluorescence; AID 743126; Q9NZ20; 370,000 compounds, 0.56% hits;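 active means inhibition above mean plus 3 SD of compounds lying within the high and low control bounds, cut at about 19% in these data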;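 further: 0% = median of test compound wells and 100% = no enzyme DMSO wells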
Target sequence (Q9NZ20 whole entry, looked up): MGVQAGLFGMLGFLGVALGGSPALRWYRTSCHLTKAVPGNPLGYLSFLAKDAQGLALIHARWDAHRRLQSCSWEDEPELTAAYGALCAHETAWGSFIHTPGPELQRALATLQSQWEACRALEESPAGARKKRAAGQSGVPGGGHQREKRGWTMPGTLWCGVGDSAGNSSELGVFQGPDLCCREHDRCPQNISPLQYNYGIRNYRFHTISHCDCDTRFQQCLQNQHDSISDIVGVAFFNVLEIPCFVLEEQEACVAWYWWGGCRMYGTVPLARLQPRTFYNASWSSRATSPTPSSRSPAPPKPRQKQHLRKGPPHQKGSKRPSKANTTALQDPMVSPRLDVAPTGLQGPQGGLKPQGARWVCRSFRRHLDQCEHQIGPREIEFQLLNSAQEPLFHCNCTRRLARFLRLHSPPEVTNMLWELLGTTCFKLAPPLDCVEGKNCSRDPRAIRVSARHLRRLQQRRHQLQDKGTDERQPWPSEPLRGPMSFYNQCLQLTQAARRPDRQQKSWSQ
Active calls of the source: *; ? = inconclusive; / = no result shown. A selection: hits, their analogues and other compounds. The true share with any hit is near 2.5%.

SMILES | Granule exo inh | NTR1 agonist | MC4R antag cAMP | A1 inh | MC4R barr agon | sPLA2-III inh
COC(=O)[C@]12C[C@H](CC(=O)NCCC(C)C)C(=O)N(Cc3ccc(Cl)cc3Cl)C1=C[C@H](C(C)(C)C)O[C@@H]2C | / | / | / | / | / | 3
CC(OC(=O)CCC1CCCCC1)C(=O)Nc1ccc(S(N)(=O)=O)cc1 (stereo not given) | 4 | 1 | 0 | -1 | -2 | -31
O=C(N/N=C\c1c(O)ccc2ccccc12)c1cncc(Br)c1 | 80* | 3 | 12 | 0 | -1 | 13
C=CCn1c(-c2ccccc2)nc2nc3ccccc3nc21 | 0 | 1 | -3 | -4 | -2 | 8
CC(=O)OC[C@]12CC[C@H]3[C@@](C)(CC[C@H]4C(C)(C)CCC[C@]34C)[C@@H]1C[C@H](C1=CC(=O)O[C@H]1OC(C)=O)O2 | / | 12 | / | 62* | / | /
CCCN1C(=O)S/C(=C\c2ccc(N3CCOCC3)o2)C1=O | 81* | -2 | -2 | 1 | -2 | -5
COc1cc(CNc2ccc(O)cc2)cc(Br)c1OCc1ccccc1 | 1 | 20 | 2 | 1 | -3 | 2
Cc1ccc(C)c(NC(=O)C2CCCN2S(=O)(=O)c2cccnc2)c1 (stereo not given) | / | / | / | / | / | -1
Cc1nnc(N2C(=O)c3cccc4c([N+](=O)[O-])ccc(c34)C2=O)s1 | 86* | 6 | 11 | 0 | -2 | 4
COC(=O)C1=C(C)N(Cc2ccccc2)C(=NCCc2c[nH]c3ccccc23)N[C@H]1c1cccc(F)c1 | -5 | 10 | 1 | 0 | 8.2* | -37
CCOC(=O)C(=C1Nc2ccccc2N1)n1c(-c2ccco2)nc2ccccc21 | 98* | / | / | / | / | 2
O=C1CCCCC1C(Nc1ccc(Cl)cc1)c1ccccc1 (stereo not given) | 4 | 11 | 2 | -1 | 8.9* | -2
CCCCCCCCNC(=O)C1CSCCS(=O)(=O)N1Cc1ccc(F)cc1 (stereo not given) | / | / | / | / | / | 5
C=CCOC(=O)C(CO)NC(=O)CCCC(=O)O (stereo not given) | / | / | / | / | / | 8
O=C(NCCC1CCCCN1S(=O)(=O)c1ccccc1)C(=O)Nc1ccc(F)cc1F (stereo not given) | -3 | 1 | -1 | 0 | 0 | 2
CCCCN1CC[C@H]2C=CC[C@@H](C(=O)NCc3ccc(OC)cc3)[C@H]2C1=O | 11 | 0 | 3 | -1 | -2 | 3
S=C(Nc1ccc2nsnc2c1)N1CCCCCC1 | 77* | 0 | 0 | -11 | 2 | 1
CC(=O)Nc1ccc(NC(=O)C(C)OC(=O)/C=C/c2cn(-c3ccccc3)nc2-c2cccnc2)cc1 (stereo not given) | 1 | 7 | 5 | 16* | -1 | -4
FC(F)c1nc2ccccc2[nH]1 | 0 | 0 | 9 | 2 | -3 | 1
Cc1cc2c(cc1C)-c1c(ssc1=Nc1ccc(S(N)(=O)=O)cc1)C(C)(C)N2 | 67* | 9 | 16 | 2 | -2 | -4
Cc1ccc(SCc2c(C(=O)N/N=C/c3ccccc3)nnn2-c2nonc2N)cc1 | 85* | 7 | 5 | 0 | 2 | -6
CCN(CC)c1ccc(NC2=C(Cl)C(=O)c3ccccc3C2=O)cc1 | 67* | / | 0 | ? | -6 | /
O=C(NCCC1=CCCCC1)C(c1ccccc1)c1ccccc1 | -2 | 4 | 2 | 0 | 8.5* | 6
Cc1ccccc1NC(=O)C(=O)c1cn(C)c2ccccc12 | -5 | 0 | -3 | -3 | 12* | 1
O=C(CSc1nnc(-c2cccs2)o1)c1ccc(F)cc1 | / | / | / | / | / | -39
SMILES | Granule exo inh | NTR1 agonist | MC4R antag cAMP | A1 inh | MC4R barr agon | sPLA2-III inh
O=C(NCC1CCCCC1)c1ccc(=O)[nH]c1 | -7 | 1 | -5 | -1 | 0 | 12
Cc1ccc(/C=N/NC(=O)CCCOc2ccc(Cl)cc2Cl)cc1[N+](=O)[O-] | 4 | 8 | 6 | 1 | 9.0* | 4
COc1cc2c3nnc(-c4ccc(F)cc4)c-3cn(Cc3ccccc3F)c2cc1OC | -1 | / | 2 | / | 12* | -3
Cc1ccc(S(=O)(=O)N(CC(=O)NC2CC3CCC2C3)c2ccccc2)cc1 (stereo not given) | 17 | / | 1 | / | -1 | 7
CC(C)(c1ccccc1)c1ccc(OCC2CO2)cc1 (stereo not given) | 56* | -1 | 5 | 0 | 3 | 3
COc1ccc2c(c1)c(CC(=O)Nc1cc(C)ccc1C)c(C)n2C(=O)c1ccc(Cl)cc1 | -6 | 0 | 3 | -1 | -2 | 6
N=c1c[n+](N2CCOCC2)[n-]o1 | -4 | -1 | 31* | 0 | 0 | 6
O=C(CCNS(=O)(=O)c1ccccc1C(F)(F)F)NC1CCCCCC1 | -2 | 0 | 4 | / | -3 | 2
CN(C)c1ccc(S(=O)(=O)c2ccc(Cl)cc2)cc1 | 1 | 0 | -5 | 0 | 8.3* | 0
COC(=O)[C@]12C[C@H](CC(=O)N3CCCC3)C(=O)N(CCC3=CCCCC3)C1=C[C@H](C1CCCC1)O[C@@H]2C | / | / | / | / | / | 9
N#C/C(=C\c1ccc(N2CCOCC2)o1)C(=O)Nc1ccc(O)cc1 | 2 | -3 | -35 | 0 | -2 | -32
Cn1cc([N+](=O)[O-])c(C(=O)Nc2ccc(-c3nc4ccccc4o3)cc2)n1 | 0 | 3 | 7 | -2 | 13* | 7
COc1ccc(C2=CCN(C)C(=O)N2c2ccc([N+](=O)[O-])cc2)cc1 | / | / | / | / | / | -2
COc1ccc2sc(-c3ccccc3OC)c(C#Cc3cncn3C)c2c1 | 7 | 18 | 12 | / | 8.6* | -24
S=c1[nH]nc(-c2ccccc2)n1/N=C/C=C/c1ccco1 | -1 | -2 | 5 | -1 | -1 | 17
CCOC(=O)c1c(C)[nH]c(C(=O)OCC(=O)N2CCc3ccccc32)c1C | -1 | -2 | 3 | 0 | -2 | -7
Cc1ccc(NC(=O)CSc2nc3c(c(=O)[nH]2)CCC3)c(C)c1 | 3 | -1 | -3 | -1 | -1 | 0
O=C(C1CCCN1S(=O)(=O)c1ccc(Cl)s1)N1CCN(c2ccccc2)CC1 (stereo not given) | / | / | / | / | / | 0
Cc1ccc(C(=O)N/N=C/c2c(O)ccc3ccccc23)cn1 | ? | 4 | -1 | 0 | 0 | 30*
C=CCn1c(=O)c2ccc(C(=O)NCc3ccccc3)cc2n(Cc2cccc(Cl)c2)c1=O | 3 | 1 | -30 | -1 | 9.5* | -8
CCCCCCC(=O)N(O)C1CC(=O)N(c2ccc(Br)cc2)C1=O (stereo not given) | 103* | -2 | 5 | 0 | 2 | -8
Cc1c(C(=O)Nc2cccnc2Cl)oc2ccccc12 | 8 | 12 | 1 | -3 | 11* | 3
O=C(Nc1cccc(-c2nc3cccnc3s2)c1)c1cccnc1Cl | -2 | 3 | -1 | 0 | 2 | 2
